Screening data deposited in PubChem by The Scripps Research Institute Molecular Screening Center.
zfTRPN1 agonist = activates the zebrafish TRPN1 channel; HEK293 zebrafish TRPN1-YFP, Fluo-8 calcium fluorescence; 100% = response to 87 µM carbachol; activation, % at 3 µM; 220,000 compounds, 0.18% hits; AID 1424;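 active means activation above its plate's cutoff, the mean activation of test wells on that plate plus 3 SD, cut at about 19% in these data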;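 further: 0% = DMSO alone and 100% = 87 µM carbachol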
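Assay system: Zebrafish TRPN1-YFP in HEK293 cells | Incubation: Dye loading 1 h at 37 °C, then 30 min room temperature | Measured by: Kinetic Fluo-8 fluorescence, ex 470-495, em 515-575 nm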
OXTR ag = activates the human oxytocin receptor; P30559; CHO-OTR cells, Fluo-8 calcium fluorescence; normalized: DMSO 0%, oxytocin 100%; activation, % at 3 µM; 320,000 compounds, 0.32% hits;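 active means activation above the mean of all tested compounds plus 3 SD, cutoff set per screening run, cut at about 20% in these data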;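 further: peak over basal fluorescence ratio from a 100 s FLIPR kinetic read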
OXTR potentiate = potentiates the human oxytocin receptor response. CHO-OTR cells, Fluo-8 calcium fluorescence, potentiator mode; 0% = oxytocin EC15, 100% = EC100. activation, % at 3 µM. 320,000 compounds, 0.061% hits;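 active means activation above that plate's cutoff, the mean activation of tested compounds plus 3 SD, cut at about 6.6% in these data, passing the limit was not always enough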;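 further: 100% uses oxytocin at 75 nM as the full agonist control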
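Assay system: CHO cell line stably expressing human OTR | Also added: Oxytocin at about EC15, sub-maximal agonist stimulus | Times: Compound 6 min at room temperature before oxytocin, 100 s read | Measured by: Fluo-8 intracellular calcium fluorescence, ex 470-495, em 515-575 nm | Controls: EC15 oxytocin alone as 0%, 75 nM oxytocin as 100%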
TRPML3 ag = activates the human TRPML3 channel | Q8TDD5 | HEK293 TRPML3-YFP, Fluo-8 calcium fluorescence; 100% = the carbachol control signal | activation, % at 3 µM | 220,000 compounds, 0.29% hits | AID 1448;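 active means activation above its plate's cutoff, the mean activation of the plate's test wells plus 3 SD, cut at about 12% in these data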;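 further: 0% = DMSO only wells and 100% = carbachol wells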
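Material: HEK293 cells stably carrying human TRPML3-YFP; compound dosing: single dose, 3 µM final nominal compound, 0.3% DMSO final; incubation: 1-h 37 °C dye load, 5-s basal, 120-s post-compound reads; technique: Fluo-8 intracellular calcium fluorescence, excitation 470-495 nm, emission 515-575 nm; read-out basis: percent activation from peak-to-basal fluorescence ratio, scaled between DMSO and carbachol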
V1R ag counter = V1a receptor agonism, counter-screen for OXTR agonists; CHO-V1R cells, Fluo-8 calcium fluorescence, agonist mode; 0% DMSO, 100% 3 nM vasopressin; activation, % at 3 µM; 320,000 compounds, 0.25% hits; AID 2797;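 active means activation above the mean activation of all tested compounds plus 3 SD, per screening run, cut at about 20% in these data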;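 further: signal is peak over basal fluorescence ratio across a 100 second FLIPR read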
Target sequence (P37288 whole entry, looked up): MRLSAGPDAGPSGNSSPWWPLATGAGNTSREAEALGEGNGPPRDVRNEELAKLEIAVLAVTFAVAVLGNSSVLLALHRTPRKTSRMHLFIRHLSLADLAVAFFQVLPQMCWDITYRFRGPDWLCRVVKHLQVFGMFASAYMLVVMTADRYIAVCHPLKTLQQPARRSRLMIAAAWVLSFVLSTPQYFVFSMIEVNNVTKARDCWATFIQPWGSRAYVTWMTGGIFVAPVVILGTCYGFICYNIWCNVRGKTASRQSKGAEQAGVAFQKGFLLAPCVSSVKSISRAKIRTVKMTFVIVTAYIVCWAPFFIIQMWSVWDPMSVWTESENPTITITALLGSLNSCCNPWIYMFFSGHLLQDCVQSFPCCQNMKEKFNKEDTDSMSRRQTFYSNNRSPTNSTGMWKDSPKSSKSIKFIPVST
OXTR pot confirm = confirmation of human oxytocin receptor potentiators. CHO-OTR cells, Fluo-8 calcium fluorescence, potentiation; scaled from low-dose to maximal oxytocin. shares compounds with OXTR potentiate. activation, % at 3 µM. 180 tested, under 10 active;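 active means mean percent activation over triplicates above a cutoff set from solvent-only control plates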;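 further: compounds tested in the presence of an EC15 dose of oxytocin; 0% = EC15 oxytocin with DMSO and 100% = EC100 oxytocin with DMSO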
* marks the source's active call; other numbers are inactive results; . = no result shown. Hits are enriched below; roughly 0.55% of the tested compounds scored in any of these assays.

SMILES	zfTRPN1 agonist	OXTR ag	OXTR potentiate	TRPML3 ag	V1R ag counter	OXTR pot confirm
Cc1ccc2c(CC(=O)NCCc3ccc(S(N)(=O)=O)cc3)coc2c1	2	0	9.3*	0	-1	-3
CCCC(=O)Nc1cc(S(=O)(=O)N2CCCCC2)ccc1N1CCOCC1	.	1	0	.	0	.
O=C(NCCCN1CCOCC1)C1CC(=O)N(CCc2ccccc2)C1 (stereo unspecified)	-2	1	12*	1	1	-10
Cc1ccc(S(=O)(=O)C2(C(=O)NC3CCCCC3C)CC2)cc1 (stereo unspecified)	-3	-1	17*	0	-2	-8
O=C(CCCSc1nc2ccccc2[nH]1)NCc1ccccc1	-1	-1	12*	-1	3	-8
Fc1ccc2c(-c3cccc(C(F)(F)F)c3)c(-c3ccccc3)ncc2c1	.	0	9.4*	.	1	-8
O=C(NCCCN1CCCCCC1)C1CC(=O)N(CCc2ccccc2)C1 (stereo unspecified)	-1	-1	-5	0	0	.
O=C(COc1ncnc2sccc12)NC1CCCc2ccccc21 (stereo unspecified)	-1	0	-1	0	0	.
Cc1ccc(-n2ncc3c(N4CCC(C(N)=O)CC4)ncnc32)c(C)c1	-1	0	13*	0	-1	-2
COCCCNC(=O)CN(c1ccc(F)cc1)S(=O)(=O)c1ccc2c(c1)OCCO2	.	1	-5	.	2	.
O=C(Oc1cc(=O)n2ccccc2n1)c1ccccc1	-1	0	-6	1	0	.
O=S(=O)(Nc1ccccc1)c1cccc2nsnc12	.	0	-5	.	0	.
CCOC(=O)c1nc(C)n(-c2ccc([N+](=O)[O-])cc2)n1	0	0	-3	1	1	.
Cn1c(=O)c2[nH]c(-c3ccccc3Cl)c(O)c2n(C)c1=O	11	1	22*	7	3	-5
COc1ccccc1OCCNC(=O)c1cc(=O)[nH]c2ccccc12	2	0	9.1*	1	0	-2
CN(C)c1ccc(CNC(=O)C2CCN(S(=O)(=O)c3ccc4c(c3)CCC(=O)N4)CC2)cc1	0	0	11*	0	0	-4
Cc1ccc2c(c1)-n1c(nc3cc(Cl)ccc3c1=O)C(CC(C)C)NC2=O (stereo unspecified)	.	-1	13*	.	1	0
O=C(OC(C(=O)NCc1ccccc1)c1ccccc1)c1ccco1 (stereo unspecified)	.	0	14*	.	-1	-2
COC(=O)c1cc(C(=O)Nc2cccc(C)n2)cc([N+](=O)[O-])c1	-1	-1	9.1*	0	-1	0
O=C(N/N=C\c1cn(-c2ccccc2)nc1-c1ccccc1)c1ccc(Br)o1	-1	-1	-16	0	1	.
CCOC(=O)N1CCN(C(=O)C2CCN(C(=O)Nc3ccccc3)CC2)CC1	.	2	11*	.	2	3
COc1cc(SC)ccc1C(=O)N1CCN(Cc2ccc3c(c2)OCO3)CC1	.	2	-4	.	2	.
Fc1ccc2cnc(-c3ccccc3)c(-c3cc(C(F)(F)F)cc(C(F)(F)F)c3)c2c1	.	0	7	.	0	.
O=C(O)c1cccc(NS(=O)(=O)c2cccc3nsnc23)c1	0	1	10.0*	1	-1	-2
CC(C)=NOC(=O)c1c(C)noc1-c1snnc1C	1	0	0	1	1	.
SMILES	zfTRPN1 agonist	OXTR ag	OXTR potentiate	TRPML3 ag	V1R ag counter	OXTR pot confirm
O=C(CCc1ccccc1)N1CCN(S(=O)(=O)c2cccs2)CC1	.	3	13*	.	1	-4
N=C1SC(c2ccccc2)C(=O)N1c1ncc(Cc2ccccc2Cl)s1 (stereo unspecified)	2	0	-1	1	-1	.
CCCC(=O)Nc1cc(S(=O)(=O)N2CCOCC2)ccc1N1CCCCC1	.	-1	13*	.	0	-7
CCN(CC)C(=O)C1CCN(c2ncnc3c2cnn3-c2ccc(C)cc2C)CC1	0	-1	-12	1	-1	.
CN(C)CC(O)COC(c1ccccc1)c1ccccc1 (stereo unspecified)	0	1	11*	1	3	1
COC(=O)c1c(C)noc1-c1snnc1C	1	1	11*	2	0	-7
CCOC(=O)c1nc(C)n(-c2ccc(Cl)cc2)n1	1	-1	9.9*	0	0	-1
COc1ccc(CCC(=O)Nc2nnc(C(F)(F)F)s2)cc1	.	0	-9	.	3	.
CCOc1ccc(C(=O)Nc2nnc(SCC(=O)NCC3CCCO3)s2)cc1OCC (stereo unspecified)	.	1	11*	.	1	0
CCN1CCCC1CNCc1cc(OC)c(OC)c(OC)c1 (stereo unspecified)	2	3	13*	0	2	-5
CCN1CCN(C(=O)C2CCN(C(=O)Nc3ccccc3)CC2)CC1	.	1	1	.	0	.
O=C(N/N=C/c1cn(-c2ccccc2)nc1-c1ccccc1)c1ccco1	1	-1	9.9*	-1	-1	-2
Cc1nn(-c2ccccc2)c(N)c1Sc1cccc([N+](=O)[O-])c1	3	-1	-12	0	2	.
C/C(Cl)=C/Cn1c(N2CCCC2)nc2c1c(=O)[nH]c(=O)n2C	.	0	-1	.	0	.
N#C/C(=C\c1ccc(-c2ccc([N+](=O)[O-])cc2Br)o1)C(=O)N1CCN(c2ccccc2)CC1	0	0	0	1	0	.
Cc1cc(C)nc(-n2nc(C)c(Sc3ccc(F)cc3)c2N)n1	-2	-2	11*	0	-1	-7
CC[C@@]1(O)C(=O)OCc2c1cc1n(c2=O)Cc2cc3c(N)cccc3nc2-1	.	0	15*	.	0	-3
CCN1C(=O)N(CC)c2cccc3cccc1c23	.	-2	11*	.	-1	-4
Cc1ccc(CC(=O)NCCc2ccc(S(N)(=O)=O)cc2)cc1	.	0	-8	.	0	.
C/C(=N\NC(=O)c1ccoc1C)c1cccc2ccccc12	.	-2	-1	.	-1	.
COc1ccc(S(=O)(=O)N(C)c2ccc(C(=O)NCC3CCCO3)cc2)cc1OC (stereo unspecified)	.	2	14*	.	1	-4
C=CCn1c(N2CCCC2)nc2c1c(=O)[nH]c(=O)n2C	0	0	11*	-1	-1	-5
CSCCC(NC(=O)COc1ccccc1)C(=O)N(C)Cc1cccc(F)c1 (stereo unspecified)	.	-1	-2	.	2	.
CN(c1ccccc1C(=O)Nc1ccc(S(=O)(=O)N2CCCCC2)cc1)S(C)(=O)=O	2	1	11*	0	0	-8
